Test results as given in ChEMBL document CHEMBL3600342, “Fragment-Based Drug Discovery Targeting Inhibitor of Apoptosis Proteins: Discovery of a Non-Alanine Lead Series with Dual Activity Against cIAP1 and XIAP” (J Med Chem, 2015).
One block for each molecule: values may come before it. Activity calls are given as the source filed them. No cut-off for these calls is given here.

Tests used:
[1] = biological target: T1, E3 ubiquitin-protein ligase XIAP (Homo sapiens, UniProt P98170); assay: Antagonist activity at XIAP-BIR3 domain (unknown origin) assessed as inhibition of interaction with SMAC at 155 uM by fluorescence polarization assay relative to control
T1 sequence (P98170 whole entry, the tested form may be a part): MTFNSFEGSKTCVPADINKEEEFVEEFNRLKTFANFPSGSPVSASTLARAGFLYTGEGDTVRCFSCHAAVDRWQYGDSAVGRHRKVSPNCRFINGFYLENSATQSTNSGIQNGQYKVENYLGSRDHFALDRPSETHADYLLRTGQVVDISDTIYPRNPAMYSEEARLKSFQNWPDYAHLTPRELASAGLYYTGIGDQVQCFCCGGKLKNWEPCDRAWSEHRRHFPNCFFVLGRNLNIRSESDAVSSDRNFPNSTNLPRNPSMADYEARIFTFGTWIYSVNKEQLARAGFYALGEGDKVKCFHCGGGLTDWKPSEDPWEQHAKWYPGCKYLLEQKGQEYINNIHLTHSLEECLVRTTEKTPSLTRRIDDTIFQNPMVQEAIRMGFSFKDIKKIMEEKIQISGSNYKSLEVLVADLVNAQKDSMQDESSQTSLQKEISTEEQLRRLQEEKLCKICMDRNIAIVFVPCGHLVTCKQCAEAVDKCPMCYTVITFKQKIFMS

[2] = biological target: Baculoviral IAP repeat-containing protein 2 (Homo sapiens) (UniProt Q13490); assay: Antagonist activity at cIAP1-BIR3 domain (unknown origin) assessed as inhibition of interaction with SMAC at 5 mM by fluorescence polarization assay relative to control
Baculoviral IAP repeat-containing protein 2 (Homo sapiens), sequence (Q13490 whole entry, the tested form may be a part): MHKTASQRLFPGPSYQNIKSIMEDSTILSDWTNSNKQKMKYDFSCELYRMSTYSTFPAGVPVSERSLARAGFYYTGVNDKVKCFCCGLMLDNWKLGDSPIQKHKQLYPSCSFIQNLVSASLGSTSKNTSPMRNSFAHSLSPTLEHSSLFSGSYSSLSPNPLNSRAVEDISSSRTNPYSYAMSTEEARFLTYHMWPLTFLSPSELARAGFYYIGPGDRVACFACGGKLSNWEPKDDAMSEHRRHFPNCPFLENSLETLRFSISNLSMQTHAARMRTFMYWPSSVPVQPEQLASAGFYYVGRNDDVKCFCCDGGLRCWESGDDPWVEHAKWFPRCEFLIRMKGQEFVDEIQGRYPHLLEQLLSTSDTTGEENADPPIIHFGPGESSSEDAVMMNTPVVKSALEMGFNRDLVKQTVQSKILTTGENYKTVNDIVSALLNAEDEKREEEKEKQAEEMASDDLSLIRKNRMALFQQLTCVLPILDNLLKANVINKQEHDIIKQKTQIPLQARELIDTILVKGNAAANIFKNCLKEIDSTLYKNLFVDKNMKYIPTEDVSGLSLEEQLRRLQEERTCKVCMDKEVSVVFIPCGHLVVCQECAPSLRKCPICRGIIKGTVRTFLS
Method in brief: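 Competitive FP assay: cIAP1-BIR3 (4 nM) with a 2 nM SMAC-derived FAM peptide tracer, AbuRPFK(5&6FAM)-amide. Compound was tested at 5 mM. Polarization was read at ex 485/em 538 nm and expressed as percent inhibition, mean of at least two runs.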

[3] = biological target: T1, E3 ubiquitin-protein ligase XIAP; assay: Antagonist activity at XIAP-BIR3 domain (unknown origin) assessed as inhibition of interaction with SMAC at 5 mM by fluorescence polarization assay relative to control
Method in brief: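 Competitive FP binding of a SMAC-derived fluorescent tracer, AbuRPFK(5&6FAM)-amide (5 nM), to XIAP-BIR3 (20 nM). Compound was tested at 5 mM and equilibrated at room temperature. Polarization was read at ex 485/em 538 nm and reported as percent inhibition, mean of at least two runs.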

[4] = biological target: T1, E3 ubiquitin-protein ligase XIAP; assay: Antagonist activity at XIAP-BIR3 domain (unknown origin) assessed as inhibition of interaction with SMAC at 1 mM by fluorescence polarization assay relative to control
[5] = biological target: T1, E3 ubiquitin-protein ligase XIAP; assay: Antagonist activity at XIAP-BIR3 domain (unknown origin) assessed as inhibition of interaction with SMAC at 1000 uM by fluorescence polarization assay relative to control
[6] = tested on: Mus musculus; assay: Reduction of XIAP level in human MDA-MB-231 cells xenografted in Balb/c SCID mouse at 100 mg/kg, ip measured after 1 to 24 hrs by Western blot analysis; type: functional, organism-based
Method in brief: (§1)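 Male Balb/c scid mice bearing MDA-MB-231 tumors received a single 100 mg/kg i.p. dose in 10% DMSO/90% saline (freebase equivalent). Tumors were harvested at 1, 6 and 24 h and snap frozen. Lysates were ground under liquid nitrogen in Triton lysis buffer with NaF/Na3VO4, and equal protein was run on SDS-PAGE. Blots were probed for cIAP1, XIAP, cleaved PARP and cleaved caspase-3, with infrared detection; comparison against vehicle-dosed tumors.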

[7] = tested on: HCT-116; assay: cells; details: Homo sapiens, HCT-116, 72 h
[8] = tested on: MDA-MB-231; assay: cells; details: Homo sapiens, MDA-MB-231, 72 h
[9] = tested on: Mus musculus; assay: Increase in cleaved caspase-3 level in human MDA-MB-231 cells xenografted in Balb/c SCID mouse at 100 mg/kg, ip measured after 1 to 24 hrs by Western blot analysis; type: functional, organism-based; method in brief: as §1
[10] = tested on: Mus musculus; assay: Toxicity in Balb/c SCID mouse xenografted with human MDA-MB-231 cells assessed as effect on body weight at 100 mg/kg, ip bid measured everyday during compound dosing; details: in vivo
[11] = tested on: Mus musculus; assay: Reduction of cIAP1 level in human MDA-MB-231 cells xenografted in Balb/c SCID mouse at 100 mg/kg, ip measured after 24 hrs by Western blot analysis; type: functional, organism-based; method in brief: as §1
[12] = tested on: Mus musculus; assay: Reduction of cIAP1 level in human MDA-MB-231 cells xenografted in Balb/c SCID mouse at 100 mg/kg, ip measured after 1 hr by MSD plate-based method relative to vehicle-treated control; type: functional, organism-based
[13] = tested on: MDA-MB-231; assay: Antitumor activity against human MDA-MB-231 cells xenografted in Balb/c SCID mouse assessed as tumor growth inhibition at 100 mg/kg, ip bid measured every 3 days
[14] = tested on: Mus musculus; assay: Increase in cleaved PARP level in human MDA-MB-231 cells xenografted in Balb/c SCID mouse at 100 mg/kg, ip measured after 1 to 24 hrs by Western blot analysis; type: functional, organism-based; method in brief: as §1
[15] = tested on: EVSA-T; assay: cells; details: Homo sapiens, 72 h
[16] = tested on: Mus musculus; assay: Reduction of cIAP1 level in human MDA-MB-231 cells xenografted in Balb/c SCID mouse at 100 mg/kg, ip measured after 1 to 6 hrs by Western blot analysis relative to vehicle-treated control; type: functional, organism-based; method in brief: as §1
[17] = biological target: T1, E3 ubiquitin-protein ligase XIAP; assay: Antagonist activity at XIAP-BIR3 domain (unknown origin) assessed as inhibition of interaction with SMAC at 495 uM by fluorescence polarization assay relative to control
[18] = biological target: Baculoviral IAP repeat-containing protein 2 (Homo sapiens) (UniProt Q13490); assay: Antagonist activity at cIAP1-BIR3 domain (unknown origin) assessed as inhibition of interaction with SMAC at 0.01 uM by fluorescence polarization assay relative to control
[19] = biological target: T1, E3 ubiquitin-protein ligase XIAP; assay: Antagonist activity at full-length FLAG-tagged XIAP (unknown origin) transfected in HEK293 cells assessed as inhibition of interaction with caspase 9 after 2 hrs by immunoprecipitation assay; type: cell-based
[20] = tested on: MDA-MB-231; assay: Antitumor activity against human MDA-MB-231 cells xenografted in Balb/c SCID mouse assessed as tumor growth inhibition at 100 mg/kg, po qd measured every 3 days; type: functional, organism-based
Method in brief: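 Balb/c scid mice were inoculated s.c. with 5 x 10^6 MDA-MB-231 cells and dosing began when group (n=8) mean tumor volume reached 100 mm³. Arms: 100 mg/kg i.p. b.i.d., 100 mg/kg p.o. q.d., or vehicle. Tumor volume (length x width x width x 0.5) measured every 3 days; body weight recorded daily.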

[21] = biological target: T1, E3 ubiquitin-protein ligase XIAP; details: 0.05 uM

inhibition [1]: 49%
SMILES: COc1ccc2c(c1)N(C(=O)CN1CCN[C@H](C)C1)CC2

inhibition [4]: 56%
inhibition [5]: 56%
SMILES: C[C@@H]1CN(CC(=O)N2CCc3ccc(N)cc32)CCN1

inhibition [2]: 16%
inhibition [3]: 38%
SMILES: O=C(CN1CCNCC1)N1CCCCC1

inhibition [17]: 52%
SMILES: C[C@@H]1CN(CC(=O)N2CCc3ccccc32)CCN1

Continued, molecule first:

SMILES: Brc1cnn(C2CCNCC2)c1
inhibition [2]: 55%
inhibition [3]: 33%

SMILES: COC[C@H]1CN[C@H](C)CN1CC(=O)N1CC(C)(C)c2cnc(Cc3ccccc3)cc21
Activity [6]: inactive
EC50 [7]: > 10 µM
EC50 [8]: 0.59 µM
Activity [9]: Active
Activity [10]: Non-toxic
Activity [11]: inactive
Activity [12]: Active
TGI [13]: Active
Activity [14]: Active
EC50 [15]: 0.1 µM
Activity [16]: Active

SMILES: CN[C@@H](C)C(=O)N[C@H]1CN(C(=O)CC(C)C)CC[C@H]2CC[C@@H](C(=O)NC(c3ccccc3)c3ccccc3)N2C1=O [XEVINAPANT]
EC50 [7]: > 10 µM
EC50 [8]: 0.019 µM
inhibition [18]: 98%
EC50 [19]: 0.034 µM
TGI [20]: Active
inhibition [21]: 70%
EC50 [15]: 0.0021 µM
